Reference: ChEMBL document CHEMBL2163259, “ADME-guided design and synthesis of aryloxanyl pyrazolone derivatives to block mutant superoxide dismutase 1 (SOD1) cytotoxicity and protein aggregation: potential application for the treatment of amyotrophic lateral sclerosis” (J Med Chem, 2012)
Active and inactive are the calls of the source. The calls are words filed in the database; no cut-off is given here.

Experiments:
Rattus norvegicus [1] = organism: Rattus norvegicus; assay: Inhibition of rat thyroid hormone receptor at 10 uM by radioligand displacement assay
In short: (§1)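 Single concentration of 10 μM, tested in duplicate as part of a contracted panel of 68 in vitro enzyme and receptor assays. The panel covers common adverse CNS, cardiovascular, pulmonary and genotoxic targets.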

[2] = Drug uptake in B6SJL mouse brain at 300 mg/kg after 4 hrs; type: ADME, organism-based; set-up: dose 300 mg/kg; details: read-out: Drug uptake
In short: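 B6SJL mice given a 300 mg/kg intraperitoneal bolus. Blood and brain collected over 0–24 h, flash frozen in liquid nitrogen, stored at −80 °C. Analysed by mass spectrometry (ESI, MRM mode).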

Mus musculus [3] = organism: Mus musculus; assay: Inhibition of mouse phorbol ester site of PKC at 10 uM by radioligand displacement assay; in short: as §1
Rattus norvegicus [4] = organism: Rattus norvegicus; assay: Inhibition of rat kainate receptor glutamate binding site at 10 uM by radioligand displacement assay; in short: as §1
Rattus norvegicus [5] = organism: Rattus norvegicus; assay: Inhibition of rat GABAA receptor muscimol site at 10 uM by radioligand displacement assay; in short: as §1
Plasma [6] = assay: Plasma protein binding in human; type: ADME, cell-free
Rattus norvegicus [7] = organism: Rattus norvegicus; assay: Inhibition of rat GABAA receptor flunitrazepam site at 10 uM by radioligand displacement assay; in short: as §1
Homo sapiens [8] = organism: Homo sapiens; assay: Inhibition of human Sigma delta2 receptor at 10 uM by radioligand displacement assay
In short: (§2)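 LeadProfilingScreen panel of 68 in vitro enzyme and receptor assays. Compound tested at 10 μM in duplicate.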

[9] = target: Melatonin receptor type 1A (Homo sapiens) (UniProt P48039); assay: Inhibition of human MT1 receptor at 10 uM by radioligand displacement assay; in short: as §2
[10] = target: Neuropeptide Y receptor type 2 (Homo sapiens) (UniProt P49146); assay: Inhibition of human Neuropeptide Y Y2 receptor at 10 uM by radioligand displacement assay
In short: (§3)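 Single concentration of 10 μM, tested in duplicate in a contract panel of 68 in vitro enzyme and receptor binding assays covering common adverse CNS, cardiovascular, pulmonary and genotoxic targets.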

Rattus norvegicus [11] = organism: Rattus norvegicus; assay: Inhibition of rat sodium channel site 2 at 10 uM by radioligand displacement assay; in short: as §1
[12] = target: Prostaglandin E2 receptor EP4 subtype (Homo sapiens) (UniProt P35408); assay: Inhibition of human prostanoid receptor EP4 at 10 uM by radioligand displacement assay; in short: as §1
[13] = target: Muscarinic acetylcholine receptor M1 (Homo sapiens) (UniProt P11229); assay: Inhibition of human muscarinic M1 receptor at 10 uM by radioligand displacement assay; in short: as §1
[14] = target: D(3) dopamine receptor (Homo sapiens) (UniProt P35462); assay: Inhibition of human dopamine D3 receptor at 10 uM by radioligand displacement assay; in short: as §1
[15] = target: Beta-2 adrenergic receptor (Homo sapiens) (UniProt P07550); assay: Inhibition of human beta2 adrenergic receptor at 10 uM by radioligand displacement assay; in short: as §2
[16] = target: Alpha-1A adrenergic receptor (Rattus norvegicus) (UniProt P43140); assay: Inhibition of rat adrenergic alpha1A receptor at 10 uM by radioligand displacement assay; in short: as §1
Rattus norvegicus [17] = assay: Dose normalised AUC in Sprague-Dawley rat at 1 mg/kg, iv; type: ADME, organism-based; set-up: dose 1 mg/kg, route intravenous; details: in vivo
In short: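 Sprague-Dawley rats given a single 1 mg/kg bolus, intravenous or oral. Plasma PK parameters (AUC, dose-normalised AUC, half-life, clearance, Vss, Cmax, Tmax, oral bioavailability) derived from plasma levels.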

[18] = test system: Superoxide dismutase [Cu-Zn] (Homo sapiens), P00441 [G94A]; assay: Inhibition of SOD1 G93A mutant aggregation-induced cytotoxicity in human HEK293 cells by cytotoxicity protection assay; type: cell-based
Oryctolagus cuniculus = organism: Oryctolagus cuniculus; assay: Inhibition of rabbit Purinergic P2X receptor at 10 uM by radioligand displacement assay; type: tissue-based; in short: as §1
[19] = target: Gamma-aminobutyric acid type B receptor subunit 1 (Homo sapiens) (UniProt Q9UBS5); assay: Inhibition of human GABAB1A receptor at 10 uM by radioligand displacement assay; in short: as §2
Cytochrome P450 3A4 [20] = target: T1, Cytochrome P450 3A4 (Homo sapiens, UniProt P08684); assay: Inhibition of CYP3A4 using midazolam as substrate; type: ADME
In short: (§4)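 Reversible inhibition of CYP isozymes in human liver microsomes, each isozyme with a single probe substrate. CYP3A4 tested with both testosterone and midazolam. IC50 determined.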

Rattus norvegicus [21] = organism: Rattus norvegicus; assay: Inhibition of rat purinergic P2Y receptor at 10 uM by radioligand displacement assay; in short: as §1
[22] = Half life in mouse microsomes at 5 uM incubated for 1 hr at 37 degC in presence of NADPH; type: ADME, Microsome; details: 1 h, 5 µM
[23] = target: Estrogen receptor (Homo sapiens) (UniProt P03372); assay: Inhibition of human estrogen receptor-alpha at 10 uM by radioligand displacement assay; in short: as §1
Caco-2 = assay: Apparent permeability from basolateral to apical side in human Caco2 cells; type: ADME, cell-based
[24] = Volume of distribution at steady state in Sprague-Dawley rat at 1 mg/kg, iv; type: ADME, organism-based; set-up: dose 1 mg/kg, route intravenous; details: in vivo, read-out: Vdss
In short: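 Sprague-Dawley rats received a single bolus of 1 mg/kg by i.v. or by oral route. Plasma PK parameters were derived from the plasma concentration profile.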

Rattus norvegicus [25] = organism: Rattus norvegicus; assay: Inhibition of rat GABA transporter at 10 uM by radioligand displacement assay; in short: as §1
Mus musculus [26] = organism: Mus musculus; assay: Inhibition of mouse IL-1 at 10 uM by radioligand displacement assay; in short: as §1
[27] = target: 5-hydroxytryptamine receptor 1A (Homo sapiens) (UniProt P08908); assay: Inhibition of human 5HT1A receptor at 10 uM by radioligand displacement assay; in short: as §2
Cytochrome P450 1A2 = Cytochrome P450 1A2 (Homo sapiens, UniProt P05177); assay: Inhibition of CYP1A2; type: ADME; in short: as §4
[28] = target: Histamine H1 receptor (Homo sapiens) (UniProt P35367); assay: Inhibition of human histamine H1 receptor at 10 uM by radioligand displacement assay; in short: as §1
[29] = Toxicity in ip dosed wild type mouse administered twice daily; type: organism-based; details: in vivo
In short: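 Tolerability was tested in wild-type mice by i.p. injection twice daily. Each injection increased the dose one-fold, up to 75 mg/kg.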

Mus musculus [30] = assay: Neuroprotective activity in SOD1 G93A mutant B6SJL mouse ALS model assessed as life extension administered qd starting at 6 weeks of age throughout life
Plasma [31] = assay: Plasma protein binding in rat; type: ADME, cell-free
[32] = target: Glutamate NMDA receptor (Rattus norvegicus) (UniProt P35439+Q00959+Q00960+Q00961+Q62645+Q8VHN2+Q9R1M7); assay: Inhibition of rat NMDA receptor glutamate binding site at 10 uM by radioligand displacement assay; type: protein-complex assay; in short: as §1
Cytochrome P450 3A4 [33] = target: T1, Cytochrome P450 3A4; assay: Inhibition of CYP3A4 using testosterone as substrate; type: ADME; in short: as §4
Homo sapiens [34] = organism: Homo sapiens; assay: Inhibition of human dopamine […] receptor at 10 uM by radioligand displacement assay; in short: as §1
Homo sapiens [35] = organism: Homo sapiens; assay: Inhibition of human nicotinic acetylcholine receptor bungarotoxin binding site at 10 uM by radioligand displacement assay; in short: as §3
[36] = target: Delta-type opioid receptor (Homo sapiens) (UniProt P41143); assay: Inhibition of human delta-type opioid receptor at 10 uM by radioligand displacement assay; in short: as §2
Sequence of Delta-type opioid receptor (Homo sapiens) (P41143 whole entry): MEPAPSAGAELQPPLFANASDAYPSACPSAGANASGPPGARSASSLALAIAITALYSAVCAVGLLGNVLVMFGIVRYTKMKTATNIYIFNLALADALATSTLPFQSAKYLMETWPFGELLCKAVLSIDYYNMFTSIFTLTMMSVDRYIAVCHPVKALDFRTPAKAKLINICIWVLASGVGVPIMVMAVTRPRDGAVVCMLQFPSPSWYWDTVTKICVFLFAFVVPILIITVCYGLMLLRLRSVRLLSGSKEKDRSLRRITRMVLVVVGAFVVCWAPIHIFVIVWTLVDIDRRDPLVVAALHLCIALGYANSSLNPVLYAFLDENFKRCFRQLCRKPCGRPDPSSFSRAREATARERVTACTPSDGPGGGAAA

T1 sequence (P08684 whole entry): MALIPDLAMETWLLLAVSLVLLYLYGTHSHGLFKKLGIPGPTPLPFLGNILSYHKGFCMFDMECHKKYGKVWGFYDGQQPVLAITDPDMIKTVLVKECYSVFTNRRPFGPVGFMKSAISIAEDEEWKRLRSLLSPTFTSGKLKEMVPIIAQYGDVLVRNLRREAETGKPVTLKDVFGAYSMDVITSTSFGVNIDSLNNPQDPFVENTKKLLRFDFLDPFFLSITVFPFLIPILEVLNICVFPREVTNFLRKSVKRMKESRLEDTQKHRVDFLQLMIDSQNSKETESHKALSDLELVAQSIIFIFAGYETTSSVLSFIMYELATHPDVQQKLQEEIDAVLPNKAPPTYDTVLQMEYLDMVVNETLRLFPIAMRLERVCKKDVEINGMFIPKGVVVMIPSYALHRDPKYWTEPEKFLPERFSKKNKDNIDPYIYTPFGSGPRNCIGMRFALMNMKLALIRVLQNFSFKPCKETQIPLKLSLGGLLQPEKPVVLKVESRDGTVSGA
Sequence of Estrogen receptor (Homo sapiens) (P03372 whole entry): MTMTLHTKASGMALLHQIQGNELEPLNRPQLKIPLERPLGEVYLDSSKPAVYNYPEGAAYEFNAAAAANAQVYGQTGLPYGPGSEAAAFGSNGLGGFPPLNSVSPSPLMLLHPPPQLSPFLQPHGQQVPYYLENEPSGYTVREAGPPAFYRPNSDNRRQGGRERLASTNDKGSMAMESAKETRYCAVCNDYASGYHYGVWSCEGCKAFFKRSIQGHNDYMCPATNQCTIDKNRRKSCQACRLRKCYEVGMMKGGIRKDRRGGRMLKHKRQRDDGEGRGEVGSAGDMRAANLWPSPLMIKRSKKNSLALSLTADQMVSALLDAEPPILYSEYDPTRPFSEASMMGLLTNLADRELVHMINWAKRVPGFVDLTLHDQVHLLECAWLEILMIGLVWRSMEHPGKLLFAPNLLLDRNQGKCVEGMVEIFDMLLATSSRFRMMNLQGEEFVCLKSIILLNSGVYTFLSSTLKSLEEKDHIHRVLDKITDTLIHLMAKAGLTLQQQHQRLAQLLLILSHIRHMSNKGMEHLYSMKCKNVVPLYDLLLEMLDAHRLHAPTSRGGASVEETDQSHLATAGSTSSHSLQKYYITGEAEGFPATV
Sequence of Histamine H1 receptor (Homo sapiens) (P35367 whole entry): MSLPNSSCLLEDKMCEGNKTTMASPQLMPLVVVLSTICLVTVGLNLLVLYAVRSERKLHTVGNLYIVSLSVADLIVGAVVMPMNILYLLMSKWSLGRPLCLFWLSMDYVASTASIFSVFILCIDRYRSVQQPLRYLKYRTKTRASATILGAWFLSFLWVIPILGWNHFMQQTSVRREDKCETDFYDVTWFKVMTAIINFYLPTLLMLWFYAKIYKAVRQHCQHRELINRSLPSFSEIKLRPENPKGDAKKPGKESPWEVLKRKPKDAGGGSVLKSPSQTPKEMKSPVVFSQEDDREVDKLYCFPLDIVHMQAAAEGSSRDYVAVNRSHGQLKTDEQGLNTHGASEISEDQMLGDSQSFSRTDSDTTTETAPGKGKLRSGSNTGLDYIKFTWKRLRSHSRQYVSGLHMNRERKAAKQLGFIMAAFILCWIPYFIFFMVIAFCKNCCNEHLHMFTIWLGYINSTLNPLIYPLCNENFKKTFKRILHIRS
Sequence of Prostaglandin E2 receptor EP4 subtype (Homo sapiens) (P35408 whole entry): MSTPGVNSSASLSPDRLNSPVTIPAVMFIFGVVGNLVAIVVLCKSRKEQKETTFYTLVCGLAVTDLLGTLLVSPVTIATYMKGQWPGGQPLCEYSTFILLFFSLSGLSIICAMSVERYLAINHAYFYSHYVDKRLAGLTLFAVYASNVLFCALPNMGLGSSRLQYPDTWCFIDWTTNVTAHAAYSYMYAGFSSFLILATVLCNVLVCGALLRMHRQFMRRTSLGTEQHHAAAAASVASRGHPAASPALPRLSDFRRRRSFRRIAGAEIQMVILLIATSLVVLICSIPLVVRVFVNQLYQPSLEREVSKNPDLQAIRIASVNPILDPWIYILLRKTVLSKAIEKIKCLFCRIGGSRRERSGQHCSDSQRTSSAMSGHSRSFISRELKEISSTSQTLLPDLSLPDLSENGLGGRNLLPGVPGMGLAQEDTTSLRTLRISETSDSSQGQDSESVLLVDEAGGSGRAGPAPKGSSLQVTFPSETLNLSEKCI
Sequence of Neuropeptide Y receptor type 2 (Homo sapiens) (P49146 whole entry): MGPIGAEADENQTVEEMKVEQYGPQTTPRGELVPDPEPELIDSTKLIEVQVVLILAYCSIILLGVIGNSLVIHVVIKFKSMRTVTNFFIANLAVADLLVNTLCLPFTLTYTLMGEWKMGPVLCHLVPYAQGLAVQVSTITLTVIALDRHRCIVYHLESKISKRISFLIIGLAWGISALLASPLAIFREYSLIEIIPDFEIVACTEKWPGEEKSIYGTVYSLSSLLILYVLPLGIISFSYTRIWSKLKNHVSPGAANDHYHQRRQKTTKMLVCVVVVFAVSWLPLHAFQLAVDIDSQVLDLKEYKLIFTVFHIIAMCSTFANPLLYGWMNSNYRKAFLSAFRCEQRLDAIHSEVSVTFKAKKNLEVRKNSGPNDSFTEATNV
Sequence of Alpha-1A adrenergic receptor (Rattus norvegicus) (P43140 whole entry): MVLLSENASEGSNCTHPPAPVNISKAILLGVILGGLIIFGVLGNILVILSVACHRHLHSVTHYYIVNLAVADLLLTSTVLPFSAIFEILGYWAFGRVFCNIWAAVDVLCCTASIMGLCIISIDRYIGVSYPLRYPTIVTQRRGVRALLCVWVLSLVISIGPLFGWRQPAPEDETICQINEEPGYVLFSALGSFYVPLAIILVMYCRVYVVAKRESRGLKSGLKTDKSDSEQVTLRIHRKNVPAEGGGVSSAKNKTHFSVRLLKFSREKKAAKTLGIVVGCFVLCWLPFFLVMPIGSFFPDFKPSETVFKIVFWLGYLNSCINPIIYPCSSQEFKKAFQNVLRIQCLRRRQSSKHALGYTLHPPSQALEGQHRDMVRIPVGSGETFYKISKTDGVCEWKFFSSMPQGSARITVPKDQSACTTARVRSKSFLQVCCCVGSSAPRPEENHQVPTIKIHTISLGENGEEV
Sequence of Melatonin receptor type 1A (Homo sapiens) (P48039 whole entry): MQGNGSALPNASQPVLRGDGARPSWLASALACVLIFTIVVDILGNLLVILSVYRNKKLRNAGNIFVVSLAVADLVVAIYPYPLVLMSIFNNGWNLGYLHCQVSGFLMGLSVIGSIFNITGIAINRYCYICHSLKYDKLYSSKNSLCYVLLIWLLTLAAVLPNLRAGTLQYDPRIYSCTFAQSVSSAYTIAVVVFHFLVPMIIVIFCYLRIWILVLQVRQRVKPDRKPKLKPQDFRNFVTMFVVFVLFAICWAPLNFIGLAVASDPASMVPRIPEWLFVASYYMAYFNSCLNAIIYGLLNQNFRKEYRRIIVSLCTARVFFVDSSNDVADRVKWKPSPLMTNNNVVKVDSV
Sequence of Beta-2 adrenergic receptor (Homo sapiens) (P07550 whole entry, looked up): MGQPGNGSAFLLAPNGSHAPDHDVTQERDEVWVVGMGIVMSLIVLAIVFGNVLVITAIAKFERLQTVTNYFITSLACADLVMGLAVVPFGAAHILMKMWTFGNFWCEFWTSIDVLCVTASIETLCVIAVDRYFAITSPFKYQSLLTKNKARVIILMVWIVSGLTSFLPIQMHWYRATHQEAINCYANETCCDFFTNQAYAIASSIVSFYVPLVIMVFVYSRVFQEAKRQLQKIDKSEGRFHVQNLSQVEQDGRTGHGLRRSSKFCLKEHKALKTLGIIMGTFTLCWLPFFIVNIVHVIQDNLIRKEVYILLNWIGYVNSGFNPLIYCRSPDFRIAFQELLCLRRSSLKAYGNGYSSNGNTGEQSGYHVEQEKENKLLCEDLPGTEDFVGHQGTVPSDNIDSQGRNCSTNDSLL
Sequence of 5-hydroxytryptamine receptor 1A (Homo sapiens) (P08908 whole entry): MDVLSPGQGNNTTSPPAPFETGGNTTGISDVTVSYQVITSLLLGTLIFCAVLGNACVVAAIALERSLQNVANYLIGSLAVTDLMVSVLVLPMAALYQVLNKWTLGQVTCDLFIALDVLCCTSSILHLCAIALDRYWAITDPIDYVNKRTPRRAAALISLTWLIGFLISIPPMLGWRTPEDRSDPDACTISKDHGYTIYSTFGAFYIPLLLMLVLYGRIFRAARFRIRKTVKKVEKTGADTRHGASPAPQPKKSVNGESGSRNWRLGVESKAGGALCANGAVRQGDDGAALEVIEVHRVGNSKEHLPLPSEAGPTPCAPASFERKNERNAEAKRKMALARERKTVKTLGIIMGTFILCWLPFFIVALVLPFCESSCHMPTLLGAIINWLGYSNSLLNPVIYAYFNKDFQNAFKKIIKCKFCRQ
Sequence of Superoxide dismutase [Cu-Zn] (Homo sapiens), P00441 [G94A] (P00441 whole entry G94A): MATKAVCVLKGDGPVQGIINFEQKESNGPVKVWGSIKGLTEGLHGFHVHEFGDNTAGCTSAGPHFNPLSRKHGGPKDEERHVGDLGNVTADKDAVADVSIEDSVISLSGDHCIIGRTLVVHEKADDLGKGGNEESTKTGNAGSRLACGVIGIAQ

Compound O=c1cc(COc2cc(Cl)cc(Cl)c2)[nH][nH]1 has an inhibition (Rattus norvegicus [1]) of 10%, a concentration at 4 h [2] of 194 µM and an inhibition (Mus musculus [3]) of 1%. The inhibition (Rattus norvegicus [4]) was 24%, the inhibition (Rattus norvegicus [5]) was 1% and the PPB (Plasma [6]) was 98%. It also gave an inhibition (Rattus norvegicus [7]) of 12%, an inhibition (Homo sapiens [8]) of 5% and an inhibition [9] of 3%. The inhibition [10] was 6%, the inhibition (Rattus norvegicus [11]) was 4% and the inhibition [12] was -8%. The inhibition [13] was 2%, the inhibition [14] was -4% and the inhibition [15] was -2%. For the same compound, the inhibition [16] was -2%, the AUC/dose (Rattus norvegicus [17]) was 184 ng·h/mL/mg/kg and the inhibition [18] was “Active”. For the same compound, the inhibition (Oryctolagus cuniculus) was 1%, the inhibition [19] was -7% and the IC50 (Cytochrome P450 3A4 [20]) was over 50 µM. The inhibition (Rattus norvegicus [21]) was 5%, the t1/2 [22] was 36 min and the inhibition [23] was 10%. The Papp (Caco-2) was 14.1 ×10⁻⁶ cm/s, the Vd [24] was 5.7 L/kg and the inhibition (Rattus norvegicus [25]) was -4%. For the same compound, the inhibition (Mus musculus [26]) was 3%, the inhibition [27] was -6% and the IC50 (Cytochrome P450 1A2) was over 50 µM. For the same compound, the inhibition [28] was 1%, the MTD [29] was 75 mg/kg and the Activity (Mus musculus [30]) was “Dose-dependent effect”. It also gave a PPB (Plasma [31]) of 98%, an inhibition [32] of -3% and an IC50 (Cytochrome P450 3A4 [33]) of over 50 µM. It also gave an inhibition (Homo sapiens [34]) of 14%, an inhibition (Homo sapiens [35]) of 6% and an inhibition [36] of 25%.
